In publication PMC8992017 (Journal of medicinal chemistry, 2019):

Columns and labels:
[1] = system: NF-κB; test: NF-κB activation in THP1-Blue NF-κB reporter cells; format: cell-based; conditions: compound 5 μM + LPS, compared with compound 1
Method in brief: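 THP1-Blue NF-κB cells at 10^5/well in RPMI with 10% FBS, pen/strep and Normocin. Test compound (1 mM DMSO stock) was diluted into LPS medium, giving final 5 μM compound ([…]), with LPS co-added. After 20 h, supernatant SEAP was measured colorimetrically with QuantiBlue at 630 nm. Two-point normalized: reference sulfonamide + LPS = 200%, LPS alone = 100%; mean ± SEM.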

[2] = system: ISRE; test: ISRE activity in ISRE-bla THP-1 reporter cells; format: cell-based; conditions: compound 5 μM + IFN-α, compared with compound 1
Method in brief: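 ISRE-bla THP-1 cells at 5×10^4/well in RPMI with 10% dialyzed FBS, 0.1 mM non-essential amino acids, 1 mM pyruvate and pen/strep. Test compound (1 mM DMSO stock) was diluted in IFN-α medium, giving final 5 μM compound ([…]) and final 100 U/mL IFN-α. Incubation 16 h, then CCF4-AM FRET substrate 3 h at RT in the dark. Excitation 405 nm; background-subtracted 465/535 nm emission ratio. Two-point normalized: reference sulfonamide + IFN-α = 200%, IFN-α alone = 100%; mean ± SEM.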

SMILES	NF-κB activity (in words) [1]	ISRE activity (in words) [2]
C#CCCCN(c1cc(OC)c(Cl)cc1OC)S(=O)(=O)c1ccc(OCC)cc1 [Compound 44, N-(4-chloro-2,5-dimethoxyphenyl)-4-ethoxy-N-(pent-4-yn-1-yl)benzenesulfonamide]	retained activity almost equivalent to that of compound 1	retained activity almost equivalent to that of compound 1
CCOc1ccc(S(=O)(=O)Nc2ccc(Cl)cc2OC)cc1 [Compound 5, N-(4-chloro-2-methoxyphenyl)-4-ethoxybenzenesulfonamide]	complete loss of activity	complete loss of activity
CCOC(=O)CCCN(c1cc(OC)c(Cl)cc1OC)S(=O)(=O)c1ccc(OCC)cc1 [Compound 50, Ethyl 4-((N-(4-chloro-2,5-dimethoxyphenyl)-4-ethoxyphenyl)sulfonamido)butanoate]	retained dual NF-κB and ISRE activities	retained dual NF-κB and ISRE activities
CCOc1ccc(S(=O)(=O)N(c2cc(OC)c(Cl)cc2OC)C(C)C)cc1 [Compound 40, N-(4-chloro-2,5-dimethoxyphenyl)-4-ethoxy-N-isopropylbenzenesulfonamide]	eliminated the NF-κB activity	retaining ISRE activity
CCCOc1ccc(S(=O)(=O)Nc2cc(OC)c(Cl)cc2OC)cc1 [Compound 13, N-(4-chloro-2,5-dimethoxyphenyl)-4-propoxybenzenesulfonamide]	weakly active	weakly active
CCCCOc1ccc(S(=O)(=O)Nc2cc(OC)c(Cl)cc2OC)cc1 [Compound 14, 4-Butoxy-N-(4-chloro-2,5-dimethoxyphenyl)benzenesulfonamide]	gradual loss of activity	gradual loss of activity
CCOc1ccc(S(=O)(=O)N(Cc2ccccc2)c2cc(OC)c(Cl)cc2OC)cc1 [Compound 46, N-benzyl-N-(4-chloro-2,5-dimethoxyphenyl)-4-ethoxybenzenesulfonamide]	potent analogs	potent analogs
COc1cc(NS(=O)(=O)c2ccc(C#N)cc2)c(OC)cc1Cl [Compound 19, N-(4-chloro-2,5-dimethoxyphenyl)-4-cyanobenzenesulfonamide]	either weakly active or completely inactive	either weakly active or completely inactive
C#CCN(c1cc(OC)c(Cl)cc1OC)S(=O)(=O)c1ccc(OCC)cc1 [Compound 42, N-(4-chloro-2,5-dimethoxyphenyl)-4-ethoxy-N-(prop-2-yn-1-yl)benzenesulfonamide]	retained activity almost equivalent to that of compound 1	retained activity almost equivalent to that of compound 1
CCOc1ccc(S(=O)(=O)N(CC(C)C)c2cc(OC)c(Cl)cc2OC)cc1 [Compound 41, N-(4-chloro-2,5-dimethoxyphenyl)-4-ethoxy-N-isobutylbenzenesulfonamide]	regained the activity	regained the activity
C#CCN(c1cc(OC)c(N=[N+]=[N-])cc1OC)S(=O)(=O)c1ccc(OCC)cc1 [Compound 62, N-(4-azido-2,5-dimethoxyphenyl)-4-ethoxy-N-(prop-2-yn-1-yl)benzenesulfonamide]	very potent	very potent
COc1cc(NS(=O)(=O)c2ccc(CNC(=O)OC(C)(C)C)cc2)c(OC)cc1Cl [Compound 20, tert-butyl (4-(N-(4-chloro-2,5-dimethoxyphenyl)sulfamoyl)benzyl)carbamate]	either weakly active or completely inactive	either weakly active or completely inactive
CCOc1ccc(S(=O)(=O)N(CCCNC(=O)CCCCCNC(=O)c2ccc3c(c2)C(=O)OC32c3ccc(O)cc3Oc3cc(O)ccc32)c2cc(OC)c(Cl)cc2OC)cc1 [Compound 56, N-(6-((3-((N-(4-chloro-2,5-dimethoxyphenyl)-4-ethoxyphenyl)sulfonamido)propyl)amino)-6-oxohexyl)-3’,6’-dihydroxy-3-oxo-3H-spiro[isobenzofuran-1,9’-xanthene]-5-carboxamide]	completely inactive	completely inactive
CCOc1ccc(S(=O)(=O)Nc2cc(OC)c([N+](=O)[O-])cc2OC)cc1 [Compound 9, N-(2,5-dimethoxy-4-nitrophenyl)-4-ethoxybenzenesulfonamide]		inactive
COc1cc(NS(=O)(=O)c2ccc(C(=O)O)cc2)c(OC)cc1Cl [Compound 28, 4-(N-(4-chloro-2,5-dimethoxyphenyl)sulfamoyl)benzoic acid]	lost activity	lost activity
CCOc1ccc(S(=O)(=O)N(CCCNC(=O)CCCC[C@H]2SC[C@H]3NC(=O)N[C@H]32)c2cc(OC)c(N=[N+]=[N-])cc2OC)cc1 [Compound 64, N-(3-((N-(4-azido-2,5-dimethoxyphenyl)-4-ethoxyphenyl)sulfonamido)propyl)-5((3aR,4R,6aS)-2-oxohexahydro-1H-thieno[3,4-d]imidazol-4-yl)pentanamide]	relatively weak activity	relatively weak activity
C#CCOCCOCCOCCN(c1cc(OC)c(Cl)cc1OC)S(=O)(=O)c1ccc(OCC)cc1 [Compound 45, N-(4-chloro-2,5-dimethoxyphenyl)-4-ethoxy-N-(2-(2-(2-(prop-2-yn-1yloxy)ethoxy)ethoxy)ethyl)benzenesulfonamide]	too long to retain activity	too long to retain activity
CCOc1ccc(S(=O)(=O)N(CCCC(=O)O)c2cc(OC)c(Cl)cc2OC)cc1 [Compound 53, 4-((N-(4-chloro-2,5-dimethoxyphenyl)-4-ethoxyphenyl)sulfonamido)butanoic acid]	retaining the NF-κB activity	reduction in ISRE activity
COc1ccc(S(=O)(=O)Nc2cc(OC)c(Cl)cc2OC)cc1 [Compound 12, N-(4-chloro-2,5-dimethoxyphenyl)-4-methoxybenzenesulfonamide]	tolerated	tolerated
C#CCOc1ccc(S(=O)(=O)Nc2cc(OC)c(Cl)cc2OC)cc1 [Compound 15, N-(4-chloro-2,5-dimethoxyphenyl)-4-(prop-2-yn-1-yloxy)benzenesulfonamide]	inactive	inactive
CNC(=O)c1ccc(S(=O)(=O)Nc2cc(OC)c(Cl)cc2OC)cc1 [Compound 30, 4-(N-(4-chloro-2,5-dimethoxyphenyl)sulfamoyl)-N-methylbenzamide]	completely inactive	completely inactive
CCOc1ccc(S(=O)(=O)N(CCCNC(=O)OC(C)(C)C)c2cc(OC)c(Cl)cc2OC)cc1 [Compound 52, tert-Butyl (3-((N-(4-chloro-2,5-dimethoxyphenyl)-4-ethoxyphenyl)sulfonamido)propyl)carbamate]	reduction in activity	reduction in activity
CCOc1ccc(S(=O)(=O)Nc2cc(OC)c(N)cc2OC)cc1 [Compound 10, N-(4-amino-2,5-dimethoxyphenyl)-4-ethoxybenzenesulfonamide]		inactive
CCOC(=O)c1ccc(S(=O)(=O)Nc2cc(OC)c(Cl)cc2OC)cc1 [Compound 29, Ethyl 4-(N-(4-chloro-2,5-dimethoxyphenyl)sulfamoyl)benzoate]	retained partial activity	retained partial activity
COC(=O)c1ccc(S(=O)(=O)Nc2cc(OC)c(Cl)cc2OC)cc1 [Compound 26, Methyl 4-(N-(4-chloro-2,5-dimethoxyphenyl)sulfamoyl)benzoate]		active
C#CCCN(c1cc(OC)c(Cl)cc1OC)S(=O)(=O)c1ccc(OCC)cc1 [Compound 43, N-(but-3-yn-1-yl)-N-(4-chloro-2,5-dimethoxyphenyl)-4-ethoxybenzenesulfonamide]	retained activity almost equivalent to that of compound 1	retained activity almost equivalent to that of compound 1
COc1cc(NS(=O)(=O)c2ccc(Oc3ccccc3)cc2)c(OC)cc1Cl [Compound 22, N-(4-chloro-2,5-dimethoxyphenyl)-4-phenoxybenzenesulfonamide]		inactive
COc1cc(NS(=O)(=O)c2ccc(OC)c(N=[N+]=[N-])c2)c(OC)cc1Cl [Compound 61, 3-Azido-N-(4-chloro-2,5-dimethoxyphenyl)-4-methoxybenzenesulfonamide]		inactive
